The values below come from ChEMBL document CHEMBL1157464, “1-[(3-Aryloxy-3-aryl)propyl]-1H-imidazoles, new imidazoles with potent activity against Candida albicans and dermatophytes. Synthesis, structure-activity relationship, and molecular modeling studies” (J Med Chem, 2008).

For one data set, the system named is Candida parapsilosis. As to the kind of experiment: Antifungal activity against Candida parapsilosis ATCC 22019 at 35 degC after 48 hrs by broth microdilution test. The following applies: for MFC: read-out: MFC. Format: functional. The essentials:
(§1)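 Broth microdilution per NCCLS M27-A2. Stocks in 100% DMSO, diluted in RPMI 1640 with 0.165 M MOPS at pH 7.0; final range 0.25–128 µg/mL. Inoculum 1000–5000 cells/mL from SDA subcultures. […] C. parapsilosis ATCC22019 served as QC strain.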

The nature of data set [1]: Cytotoxicity against human U937 cells assessed as reduction of cell viability after 24 hrs by MTT assay. Format: cell-based, U-937. In outline: (§2)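 U937 and K562 cells, from ATCC, plated at 5 × 10^4/mL in phenol-red-free RPMI-1640 with 20% FBS and penicillin/streptomycin. Compounds added 2 h later at 25–100 µg/mL, then 24 h at 37 °C. MTT at 1 mg/mL for 3 h, formazan dissolved in isopropanol with 0.1 N HCl, absorbance read at 570 nm. CC50 is the concentration reducing viability by 50% versus the drug-free control.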

For data set [2], the system named is Arthrodermataceae. As to the kind of experiment: Antifungal activity against dermatophytes at 28 degC after 7 days by broth microdilution test. The following applies: 168 h. Format: functional. The essentials:
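Ten clinical isolates (two M. canis, five M. gypseum, three T. mentagrophytes) tested by NCCLS M38-A broth microdilution in MOPS-buffered RPMI 1640, pH 7.0, over 0.25–128 µg/mL. Conidial/hyphal suspension from PDA slants (28 °C, 7 days) adjusted to 65–70% transmittance at OD530, then diluted 1:50.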

The test system of data set [3] is Candida albicans. As to the kind of experiment: Antifungal activity against fluconazole-resistant Candida albicans isolated from oropharyngeal or vaginal disease patient after 48 hrs by broth microdilution test. Format: functional.
Data set [4] has as its system Candida albicans. The experiment in a line: Antifungal activity against Candida albicans ATCC 10261 at 35 degC after 48 hrs by broth microdilution test. In kind it is functional. Particulars: for MIC50: read-out: MIC50. The essentials:
as §1

Data set [5] relates to Candida albicans. The experiment in a line: Antifungal activity against fluconazole-sensitive Candida albicans Fe40 at 35 degC after 48 hrs by broth microdilution test. In kind it is functional. In outline: as §1
The test system of data set [6] is Arthrodermataceae. As to the kind of experiment: Antifungal activity against dermatophytes at 28 degC after 48 to 96 hrs by broth microdilution test.
Data set [7] deals with Candida albicans. The experiment in a line: Antifungal activity against Candida albicans ATCC 10261 at 35 degC after 48 to 96 hrs by broth microdilution test. In kind it is functional. The essentials: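 Minimal fungicidal concentration for Candida. […] MFC is the lowest concentration allowing fewer than two colonies (99% killing).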
For data set [8], the system named is Arthrodermataceae. As to the kind of experiment: Antifungal activity against dermatophytes at 28 degC after 5 days by broth microdilution test. Particulars: for MFC: Arthrodermataceae.
The nature of data set [9]: Cytotoxicity against human K562 cells after assessed as reduction of cell viability 24 hrs by MTT assay. In kind it is cell-based. The essentials:
as §2

A short description of data set [10]: Therapeutic index, ratio of CC50 for human K562 cells to MIC90 for Candida albicans ATCC 10261. In kind it is cell-based. The essentials: (§3)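 Therapeutic index calculated as CC50 in the given cell line divided by MIC90.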
Data set [11] can be described thus: Therapeutic index, ratio of CC50 for human U937 cells to MIC90 for Candida albicans ATCC 10261. In kind it is cell-based, U-937. The essentials: as §3
The mark [12] stands for this setting: Lodderomyces parapsilosis, ATCC 22019, 48 h.
Setting [13] is: Candida albicans, ATCC 10261, 48 h.
The mark [14] stands for this setting: Lodderomyces parapsilosis, ATCC 22019, 48 h, read-out: MIC.
[15] abbreviates: Candida albicans, ATCC 10261, 48 h, read-out: MIC.
Where [16] appears, read: Candida albicans, ATCC 10261, 48 h, read-out: MIC90.
[17] abbreviates: Candida albicans, ATCC 10261, read-out: MFC.

Each structure is given as a SMILES string. Converted amounts (≈) assume the structure as drawn. A value given as a limit tells only on which side of the number the result lay.

`Clc1ccc(OC(CCn2ccnc2)c2ccccc2)c(Cl)c1` (racemic): the MIC against Candida parapsilosis came out at 2 µg/mL (≈ 5.76 µM); with Arthrodermataceae [2], 9.2 µg/mL (≈ 26.5 µM); in the data set on Candida albicans [3] it was 7.2 µg/mL (≈ 20.7 µM); in the data set on Candida albicans [4], 5.3 µg/mL (≈ 15.3 µM); against Candida albicans [5], 2 µg/mL (≈ 5.76 µM). For the same molecule, the minimum fungicidal concentration (MFC) was 8 µg/mL (≈ 23 µM) in the data set on Candida parapsilosis (setting [12]), 11.4 µg/mL (≈ 32.8 µM) against Candida albicans [7] and 28.8 µg/mL (≈ 82.9 µM) in the data set on Arthrodermataceae [8]. Also, the half-maximal cytotoxic concentration (CC50) at 24 h in [1] stood at 166 µM; in [9], 121 µM. Moreover, the MIC50 against Arthrodermataceae [2] and in the data set with Candida albicans [4] (setting [13]) was 8 µg/mL (≈ 23 µM) throughout. The MIC90 in the data set with Arthrodermataceae [2] and in the data set with Candida albicans [4] was 8 µg/mL (≈ 23 µM) in each case. Further, the MFC50 stood at 16 µg/mL (≈ 46.1 µM) against Arthrodermataceae [6] and 8 µg/mL (≈ 23 µM) with Candida albicans [7]. Moreover, the MFC90 against Candida albicans [7] was 16 µg/mL (≈ 46.1 µM); with Arthrodermataceae [8] it was 32 µg/mL (≈ 92.2 µM).
In the case of `Clc1ccc(COC(Cn2ccnc2)c2ccc(Cl)cc2Cl)c(Cl)c1` (stereo unspecified) [MICONAZOLE], the minimal fungicidal concentration (MFC) with Candida parapsilosis (setting [12]) turned out to be 0.5 µg/mL (≈ 1.2 µM); with Candida albicans [7] (setting [17]) it was 12.2 µg/mL (≈ 29.3 µM); against Arthrodermataceae [8], 3 µg/mL (≈ 7.21 µM). In addition, the MIC in the data set with Candida parapsilosis (setting [14]) turned out to be 1 µg/mL (≈ 2.4 µM); in the data set on Arthrodermataceae [2], 0.9 µg/mL (≈ 2.16 µM); against Candida albicans [3], 3 µg/mL (≈ 7.21 µM); in the data set on Candida albicans [4] (setting [15]) it was 3.25 µg/mL (≈ 7.81 µM); against Candida albicans [5] it was 4 µg/mL (≈ 9.61 µM). Moreover, the figures for the cytotoxic concentration (CC50) at 24 h in data set [1] and in data set [9] were 120 µM and 80 µM, respectively. Further, the selectivity ratio in data set [10] was determined as 20; in data set [11], 30. For the same molecule, the MIC50 against Arthrodermataceae [2] was found to be 1 µg/mL (≈ 2.4 µM); in the data set on Candida albicans [4] (setting [13]), 4 µg/mL (≈ 9.61 µM). Also, the MIC90 against Arthrodermataceae [2] came to 1 µg/mL (≈ 2.4 µM); in the data set on Candida albicans [4] (setting [16]) it was 4 µg/mL (≈ 9.61 µM). Also, the MFC50 against Arthrodermataceae [6] is 2 µg/mL (≈ 4.81 µM); in the data set with Candida albicans [7], 8 µg/mL (≈ 19.2 µM). Further, the figures for the MFC90 with Candida albicans [7] and against Arthrodermataceae [8] were 16 µg/mL (≈ 38.4 µM) and 4 µg/mL (≈ 9.61 µM), respectively.
In the case of `Clc1ccc(C(CCn2ccnc2)Oc2ccc(Cl)cc2Cl)cc1` (stereo unspecified), the MFC is 8 µg/mL (≈ 21 µM) in the data set on Candida parapsilosis (setting [12]), 5.12 µg/mL (≈ 13.4 µM) in the data set on Candida albicans [7] (setting [17]) and 11 µg/mL (≈ 28.8 µM) in the data set with Arthrodermataceae [8]. For the same molecule, the MIC in the data set on Candida parapsilosis (setting [14]) came to 1 µg/mL (≈ 2.62 µM); in the data set on Arthrodermataceae [2], 9.8 µg/mL (≈ 25.7 µM); in the data set with Candida albicans [3] it was 6.4 µg/mL (≈ 16.8 µM); in the data set on Candida albicans [4] (setting [15]) it was 2.85 µg/mL (≈ 7.47 µM); in the data set on Candida albicans [5], 2 µg/mL (≈ 5.24 µM). For the same molecule, the figures for the CC50 at 24 h in data set [1] and in data set [9] were 172 µM and 68.8 µM, respectively. The MIC50 in the data set on Arthrodermataceae [2] worked out at 8 µg/mL (≈ 21 µM); in the data set on Candida albicans [4] (setting [13]), 2 µg/mL (≈ 5.24 µM). The MIC90 in the data set on Arthrodermataceae [2] was 16 µg/mL (≈ 41.9 µM); in the data set on Candida albicans [4] (setting [16]), 4 µg/mL (≈ 10.5 µM). Besides, the MFC50 against Arthrodermataceae [6] amounted to 8 µg/mL (≈ 21 µM); in the data set with Candida albicans [7], 4 µg/mL (≈ 10.5 µM). Also, the MFC90 was 8 µg/mL (≈ 21 µM) with Candida albicans [7] and 16 µg/mL (≈ 41.9 µM) in the data set on Arthrodermataceae [8].
With `Clc1ccc(C(CCn2ccnc2)Oc2ccccc2)cc1` (stereo unspecified), the values for the minimum fungicidal concentration (MFC) in the data set on Candida parapsilosis (setting [12]), in the data set with Candida albicans [7] (setting [17]) and against Arthrodermataceae [8] were 16 µg/mL (≈ 51.2 µM), 29.2 µg/mL (≈ 93.4 µM) and 30.4 µg/mL (≈ 97.2 µM), respectively. Further, the MIC in the data set with Candida parapsilosis (setting [14]) was 4 µg/mL (≈ 12.8 µM); in the data set with Arthrodermataceae [2] it was 7.2 µg/mL (≈ 23 µM); in the data set on Candida albicans [3], 14.4 µg/mL (≈ 46 µM); in the data set on Candida albicans [4] (setting [15]), 8.8 µg/mL (≈ 28.1 µM); against Candida albicans [5] it was 8 µg/mL (≈ 25.6 µM). In addition, the cytotoxic concentration (CC50) at 24 h in data set [1] was 248 µM; in data set [9], 186 µM. Moreover, the MIC50 against Arthrodermataceae [2] and with Candida albicans [4] (setting [13]) was 8 µg/mL (≈ 25.6 µM) in each case. Further, the MIC90 in the data set with Arthrodermataceae [2] turned out to be 8 µg/mL (≈ 25.6 µM); with Candida albicans [4] (setting [16]), 16 µg/mL (≈ 51.2 µM). Further, the MFC50 in the data set with Arthrodermataceae [6] stood at 32 µg/mL (≈ 102 µM); with Candida albicans [7] it was 16 µg/mL (≈ 51.2 µM). Further, the MFC90 in the data set on Candida albicans [7] was determined as 64 µg/mL (≈ 205 µM); with Arthrodermataceae [8] it was 32 µg/mL (≈ 102 µM).
Regarding `OC(Cn1cncn1)(Cn1cncn1)c1ccc(F)cc1F` [FLUCONAZOLE], the MFC with Candida parapsilosis (setting [12]) is 8 µg/mL (≈ 26.1 µM); with Candida albicans [7] (setting [17]), more than 64 µg/mL. Moreover, the MIC in the data set on Candida parapsilosis (setting [14]) was found to be 0.5 µg/mL (≈ 1.63 µM); against Candida albicans [3], 128 µg/mL (≈ 418 µM); in the data set with Candida albicans [4] (setting [15]) it was 15.3 µg/mL (≈ 50 µM); with Candida albicans [5] it was 0.25 µg/mL (≈ 0.816 µM). Further, the figures for the half-maximal cytotoxic concentration (CC50) at 24 h in [1] and in data set [9] were 328 µM and 385 µM, respectively. For the same molecule, the selectivity ratio in data set [10] was determined as 6; in data set [11], 5.1. Also, in the data set with Candida albicans [4] (setting [13]), the MIC50 is 2 µg/mL (≈ 6.53 µM). For the same molecule, in the data set with Candida albicans [4] (setting [16]), the MIC90 was 64 µg/mL (≈ 209 µM).
